# Calls of active or inactive are those of the source. No cut-off for these calls is given here.
# Columns and labels:
# [1] = species on record: Rattus norvegicus; experiment: Compound was tested for the inhibition of release of histamine in rat passive peritoneal anaphylaxis; assay type: functional, organism-based
# Summary of the method: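 Rat passive peritoneal anaphylaxis: antiserum i.p. sensitization for 2 h, then i.p. ovalbumin challenge (0.4 mg/mL in 5 mL Tyrode). Compound given i.p. in saline 30 s before antigen; dose expressed as concentration in 6 mL fluid. Peritoneal fluid taken at 5 min, supernatant TCA-treated, histamine measured spectrofluorimetrically. 5–7 rats/dose; % inhibition vs positive controls; ED50 from log-dose regression.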
# [2] = molecular target: T1, Histamine H1 receptor (Cavia porcellus, UniProt P31389); experiment: Compound was tested for H1-antihistamine activity in guinea pig ileum.; assay type: functional, tissue-based; details: read-out: pA2 (converted)
# T1 sequence (P31389 whole entry): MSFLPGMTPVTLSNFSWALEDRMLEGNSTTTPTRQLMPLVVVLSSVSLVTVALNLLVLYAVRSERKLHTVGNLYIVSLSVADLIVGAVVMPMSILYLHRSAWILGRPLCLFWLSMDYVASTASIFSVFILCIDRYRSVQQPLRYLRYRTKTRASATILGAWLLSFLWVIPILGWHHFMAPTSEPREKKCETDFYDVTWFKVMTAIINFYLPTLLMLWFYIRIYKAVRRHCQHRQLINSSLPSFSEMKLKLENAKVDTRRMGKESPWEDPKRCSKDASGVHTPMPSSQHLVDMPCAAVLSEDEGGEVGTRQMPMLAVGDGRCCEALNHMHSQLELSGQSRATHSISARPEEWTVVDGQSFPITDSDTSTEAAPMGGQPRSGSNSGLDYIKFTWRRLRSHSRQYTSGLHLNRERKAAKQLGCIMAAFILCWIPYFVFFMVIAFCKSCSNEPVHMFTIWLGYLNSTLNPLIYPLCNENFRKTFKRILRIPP
# Summary of the method: (§1)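 Isolated guinea pig ileum under ca. 1 g tension in Tyrode solution, with isotonic recording of histamine contractions. Method A: repeat histamine dose-response curves at increasing antagonist concentrations, then Schild plot of log(DR−1) vs −log molar concentration; pA2 is the abscissa intercept. Method B: 10-min antagonist exposure, then double histamine dose (~50% maximal single dose), three antagonist doses each tested three times.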
# [3] = species on record: Rattus norvegicus; experiment: Compound was tested for the inhibition of release of extravasation in rat passive peritoneal anaphylaxis; assay type: functional, organism-based
# Summary of the method: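 Rats passively sensitized i.p. with 2 mL 1:5 rat antiserum. Two hours later, i.v. Pontamine Sky Blue, then i.p. challenge with 5 mL Tyrode containing 0.4 mg/mL ovalbumin and heparin. Compound given i.p. in 1 mL saline 30 s before antigen; dose expressed as concentration in 6 mL injected. Peritoneal fluid collected at 5 min; dye read at OD 625 nm. 5–7 rats/dose; ED50 from log-dose regression.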
# [4] = molecular target: T1, Histamine H1 receptor; experiment: H1-antihistamine activity in guinea pig ileum; assay type: functional, tissue-based; details: read-out: pA2 (converted); summary of the method: as §1
# [5] = molecular target: Histamine H1 receptor (Cavia porcellus) (UniProt P31389); experiment: Compound was tested for H1-antihistamine activity in guinea pig ileum; IA = Inactive; assay type: functional, tissue-based; summary of the method: as §1
# Histamine H1 receptor (Cavia porcellus), sequence (P31389 whole entry): as above
SMILES,IC50 [1] [nM],Kb [2] [nM],IC50 [3] [nM],Kb [4] [nM],pA2 [5]
CN1CCC(=C2c3ccccc3CC(=O)c3sccc32)CC1 [KETOTIFEN],> 200000,–,–,–,–
Cc1c(OCCCN(C)CCN(C)Cc2ccc(Cl)cc2)ccc2c(O)c3nnnc-3oc12,–,79.4,–,–,–
COc1ccc(CN(CCN(C)C)c2ccccn2)cc1 [PYRILAMINE],> 200000,–,–,–,–
O=C(O)c1cc(=O)c2c(OCC(O)COc3cccc4oc(C(=O)O)cc(=O)c34)cccc2o1,–,–,–,–,inactive
COc1ccc(CN2CCN(CCCOc3ccc4c(O)c5nnnc-5oc4c3C)CC2)cc1,–,63.1,–,–,–
Oc1c2nnnc-2oc2cc(OCCCN3CCN(Cc4ccc(Cl)cc4)CC3)ccc12,5400,–,31000,0.794,–

# Results, then the compound that gave them:
IC50 [1] [nM],Kb [2] [nM],IC50 [3] [nM],Kb [4] [nM],pA2 [5],SMILES
890,15.8,> 20000,–,–,Cc1ccc(CN2CCN(CCCOc3ccc4c(O)c5nnnc-5oc4c3C)CC2)cc1
840,–,55000,1.58,–,Cc1c(OCCCN2CCN(Cc3ccc(Cl)cc3)CC2)ccc2c(O)c3nnnc-3oc12
2300,–,10000,3.98,–,Cc1c(OCCCN2CCN(Cc3ccccc3Cl)CC2)ccc2c(O)c3nnnc-3oc12
100,–,> 20000,15.8,–,Cc1c(OCCCN2CCN(Cc3ccccn3)CC2)ccc2c(O)c3nnnc-3oc12
1000,–,> 20000,3.98,–,Cc1c(OCCCN2CCN(Cc3cccc(Cl)c3)CC2)ccc2c(O)c3nnnc-3oc12

# From ChEMBL document CHEMBL1123461, “Studies on 1,2,3-triazoles. 13. (Piperazinylalkoxy) [1]benzopyrano[2,3-d]-1,2,3-triazol-9(1H)-ones with combined H1-antihistamine and mast cell stabilizing properties” (J Med Chem, 1986)
